This is a sample that favours compounds with a hit; in the whole collection about 3% have one here.
5HT1a ag = human 5-HT1a receptor agonists, primary screen, cell-based, CHO, Ga15 NFAT-bla reporter; AID 567, 2006; CHO 5-HT1a Ga15 NFAT-bla reporter, FRET ratio; 0% basal, 100% maximal reference agonist; 5-hydroxytryptamine receptor 1A (Homo sapiens), P08908; 0.56% of 65,000 active; activation, % at 10 µM;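 active means activation above the screen-wide mean activation plus 3 SD, cut at about 19% in these data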
Target sequence (P08908 whole entry, looked up): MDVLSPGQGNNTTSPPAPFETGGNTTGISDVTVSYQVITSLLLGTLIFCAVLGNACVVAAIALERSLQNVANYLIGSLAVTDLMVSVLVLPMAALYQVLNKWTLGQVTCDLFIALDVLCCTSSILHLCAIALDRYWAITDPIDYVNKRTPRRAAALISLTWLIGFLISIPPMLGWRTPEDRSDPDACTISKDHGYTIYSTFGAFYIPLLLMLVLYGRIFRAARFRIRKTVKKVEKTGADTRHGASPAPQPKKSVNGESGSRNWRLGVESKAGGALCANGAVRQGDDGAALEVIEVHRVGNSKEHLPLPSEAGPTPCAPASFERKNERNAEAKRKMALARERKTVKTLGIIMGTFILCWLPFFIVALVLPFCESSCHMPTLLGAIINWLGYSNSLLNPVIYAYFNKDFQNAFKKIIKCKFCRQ
5HT1E ag = 5-HT1E receptor agonists, primary screen, cell-based, HTS; 5-hydroxytryptamine receptor 1E (Homo sapiens), P28566; activation, % at 6 µM; CHO 5-HT1E Ga15 NFAT-bla reporter, FRET; 0% DMSO wells, 100% control agonist wells; AID 574, 2007; 0.69% of 65,000 active;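 active means activation above a set limit, the screen-wide mean activation plus 3 SD, cut at about 8.5% in these data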
S1P1 ag-PAM = S1P1 agonists and agonism potentiators, primary screen, cell-based, primary and confirmation screens, CRE-bla reporter | Sphingosine 1-phosphate receptor 1 (Homo sapiens), P21453 | S1P1 CRE-bla cells, forskolin, beta-lactamase FRET, potentiator mode; S1P1 agonist co-added at EC20, 2 nM; 100% = saturating reference agonist, 0% = basal | activation, % at 9.5 µM | 0.57% of 56,000 active | AID 449, 2006;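 active means activation above a cutoff set at the mean activation of all tested compounds plus 3 SD, cut at about 54% in these data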;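 further: forskolin at 4 µM as EC80 and the EC20 agonist is SEW2871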
S1P3 agonist = human S1P3 receptor agonists, primary screen, cell-based, primary and confirmation, NFAT-BLA reporter; activation, % at 4.5 µM; Sphingosine 1-phosphate receptor 3 (Homo sapiens), Q99500; S1P3 NFAT-BLA reporter cells, agonism, FRET ratio; relative to 1 µM S1P, basal subtracted; 0.1% of 60,000 active; AID 373, 2006;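 active means activation above the screen-wide mean plus 3 SD, cut at about 4.5% in these data, passing the limit was not always enough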
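Benchmarks: high control 1 µM S1P / System: stable CHO line with human S1P3, Gα16, NFAT-BLA reporter / Dosing: single compound concentration, 4.5 µM final / Timing: 4 h compound at 37 °C, 2 h substrate at RT / Measured by: FRET β-lactamase substrate fluorescence, excitation 405 nm, 460/535 nm emission ratio, background-subtracted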
5HT1E antag = 5-HT1E receptor antagonists, primary screen, cell-based, HTS; 5-hydroxytryptamine receptor 1E (Homo sapiens), P28566; CHO 5-HT1E Ga15 NFAT-bla reporter, FRET, antagonist; inhibition, % at 6 µM; 0.99% of 65,000 active; AID 571, 2007;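 active means inhibition above a set limit, the mean inhibition across every tested compound plus 3 SD, cut at about 29% in these data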;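 further: signal is the 460 over 535 nm emission ratio of beta-lactamase substrate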
5-HT1A blocker = human 5-HT1a receptor antagonists, primary screen, cell-based, CHO, Ga15 NFAT-bla reporter; CHO 5-HT1a Ga15 NFAT-bla reporter, antagonist mode; inhibition, % at 10 µM; 0.68% of 62,000 active; AID 612, 2007;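 active means inhibition above the mean of all tested compounds plus 3 SD, cut at about 43% in these data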;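 further: receptor stimulated by 5-CT agonist at 100 nM near EC80; beta-lactamase reporter measured by ratiometric fluorescence of a cleavable substrate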
Of the large screens only hits and unclear results are named; the others gave an inactive call.

CSc1nc(N2CCOCC2)c2c3c(sc2n1)CCC3	5HT1E antag 28.9
C=CCNC(=O)C1CCCN(S(C)(=O)=O)C1 (stereo unspecified)	5HT1E ag 14.2
CC(=O)c1ccc(NC(=O)N2CCN(c3cccc(Cl)c3)CC2)cc1	S1P1 ag-PAM 64.7
CCOC(=O)Nc1ccc(S(=O)(=O)Nn2cnnc2)cc1	none
CC(C)n1c2ccccc2c2nc3ccccc3nc21	5HT1E antag 32.3
N#Cc1nc(-c2ccc(OCc3ccccc3)cc2)oc1NCc1cccnc1	S1P1 ag-PAM 60
Oc1ccc(-c2nnc(SCC3CCCCC3)o2)cc1	S1P1 ag-PAM 113
O=C(CCn1nnc2ccccc21)Nc1nnc(-c2ccccc2F)s1	none
O=S(=O)(C/C(=C/CO)S(=O)(=O)c1ccccc1)c1ccccc1	S1P1 ag-PAM 82, 5HT1E antag 106, 5-HT1A blocker 92
COC(=O)c1ccc2c(=O)n(CCN3CCOCC3)c(SCC(=O)NC3CCCCC3)nc2c1	none
CC1CCCCC1NS(=O)(=O)c1ccc(S(=O)(=O)NCc2ccncc2)cc1 (stereo unspecified)	none
C=CCSc1nc(N)c2c(C)c(C)sc2n1	5HT1a ag 48.9
Cc1csc2nc(CNC(=O)c3ccco3)cn12	5HT1E ag 11
Nc1ccc2c(C(F)(F)F)cc(=O)oc2c1	5HT1E antag 42
N#CC(c1nc2ccccc2nc1N1CCCCC1)S(=O)(=O)c1ccc(Cl)cc1 (stereo unspecified)	5HT1E ag 12
COc1cccc(C(=O)N2CCN(Cc3ccco3)CC2)c1OC	none
CCCN1CCC(N2CCN(c3ccccc3OC)CC2)CC1	5-HT1A blocker 63.3
COc1ccccc1N1CCN(CCNC(=O)Nc2cccc(C)c2C)CC1	5HT1a ag 40.5
Cc1ccc(P(=Nc2ccccc2)(N2CCOCC2)N2CCOCC2)o1	none
COc1cc(NC(=O)CN2C(=O)c3ccccc3S2(=O)=O)c(OC)cc1Cl	none
CC(=O)N1CCc2ccc(C(=O)CN3CCN(c4cccc(C)c4C)CC3)cc21	5HT1E ag 46
COc1ccc(C2=NOC(C(=O)Nc3cc(Br)ccc3O)C2)cc1OC (stereo unspecified)	5HT1E antag 36.9
COc1ccccc1N1CCN(c2nc(C)nc3c2oc2ccccc23)CC1	5HT1E antag 58.4, 5-HT1A blocker 66.7
Nc1ccnc(C(F)(F)F)c1C(=O)c1ccccc1	none
COCc1cc(C)nc(SCC(=O)Nc2cccc3cccnc23)c1C#N	5HT1E antag 42.1
Cn1cccc1C(=O)Nc1nc(-c2ccccn2)cs1	none
Cc1cccc(NC(=O)Nc2cccc(C#N)c2)n1	none
CCOC(=O)N1CCN(C(=O)c2ccc(Cn3c(=S)[nH]c4cc5c(cc4c3=O)OCO5)cc2)CC1	5HT1E antag 29.2 (no result: S1P1 ag-PAM, S1P3 agonist)
CCc1nnc(NC(=O)C(C)Sc2ccccc2)s1 (stereo unspecified)	none
N#Cc1nc(-c2cccs2)oc1NCc1ccc2c(c1)OCO2	none (no result: 5-HT1A blocker)
CC(C)CNC(=O)C1CCN(c2ccc(S(=O)(=O)N3CCOCC3)cc2Cl)CC1	none
CCN1CCCC1CNC(=O)c1cc(NC(C)=O)c(N(C)C)cc1OC (stereo unspecified)	none
COc1ccc(-c2c3c(=O)n(C)c(=O)n(C)c3cn2C2CCCCC2)cc1	none
Cc1ccc(N2CCN(c3cc(C)nc4nc(C)nn34)CC2)c(C)c1	none
CNC(=O)CCC(=O)Nc1ccc(C(=O)OC)cc1	none (no result: S1P1 ag-PAM)
CCOC(=O)COc1cccc2c(=O)n(CC(=O)N3CCc4ccccc43)ccc12	none
COc1ccccc1N1CCN(C/C=C/c2ccc(N(C)C)cc2)CC1	5HT1E ag 9.7, 5-HT1A blocker 78.7
COc1ccccc1N1CCN(Cc2cc(Br)c(O)c3ncccc23)CC1	5HT1E ag 13.8, 5HT1E antag 38.0, 5-HT1A blocker 64.7
CCOc1ccccc1NC(=O)c1c(NC(=O)CNCc2ccco2)sc2c1CCC2	none
COc1ccccc1N1CCN(S(=O)(=O)c2ccc(Cl)s2)CC1	none
CSC1=Nc2sc3c(c2C2=NCCN12)CC(C)(C)OC3	none (no result: 5-HT1A blocker)
COc1ccc(-n2ncc3c(N4CCC(C)CC4)ncnc32)cc1	none
COc1ccc2[nH]c(O)c(NC(C)=O)c2c1	5HT1E ag 12.7
Cc1cccc(NC(=O)CCNS(=O)(=O)c2cccc3nsnc23)c1	5HT1E ag 38.2 (no result: S1P1 ag-PAM, S1P3 agonist)
COCCCNC(=O)CCCn1c(=O)c2ccccc2n(CC(=O)Nc2c(C)cc(C)cc2C)c1=O	5HT1E ag 42.6
CCCCN1C(=O)c2ccc(C(=O)NC3=NCCS3)cc2C1=O	none
COc1ccccc1N1CCN(C(=O)C2CC=CCC2C(=O)O)CC1 (stereo unspecified)	5HT1E ag 49.1
O=C(O)CCN1C(=O)NC2(CCCC2)C1=O	none
COc1cccc(C(=O)OCn2nnc3ccccc3c2=O)c1OC	5HT1E antag 33
O=C(CN(Cc1cccs1)C(=O)CNC(=O)c1ccco1)NC1CCCCC1	none
O=C(O)C1C2C=CC(C2)C1C(=O)NCCc1cccc(Cl)c1 (stereo unspecified)	5HT1E ag 11.5 (no result: S1P1 ag-PAM)
CCC(C)(C)n1nnnc1C(c1ccccn1)N1CCOCC1 (stereo unspecified)	none
C=CCSC1=C(C#N)C(c2ccc(OCC)cc2)CC(=O)N1 (stereo unspecified)	none
COc1ccccc1N1CCN(CCOc2c(OC)cccc2OC)CC1	5HT1E ag 30.3 (no result: 5-HT1A blocker)
CCOC(=O)N1CCC(NC(=O)c2cc3c(-c4ccc(OC)c(OC)c4)nn(C)c3s2)CC1	5HT1E antag 29.2
C=CCc1ccccc1OCCCCN1CCCC1	5HT1E ag 10
COC(=O)c1ccc(NC(=O)CCn2cccc2)cc1	5HT1E ag 9.6
Cc1nn(-c2ccc(Cl)cc2)c2[nH]c(=O)c(CNCc3ccc4c(c3)OCO4)cc12	none
O=C(O)C1CCCN(S(=O)(=O)c2ccc(Cl)s2)C1 (stereo unspecified)	none
Cc1noc(C)c1CSc1nc2sc(C)c(C)c2c(=O)n1C1CCCC1	none
COc1cc(NS(=O)(=O)c2ccc(Br)s2)cc(OC)c1	none
